The structures appear in SMILES notation. The source made the active and inactive calls. The rule behind the calls is not given here.

The target in data set [1] is Peroxisome proliferator-activated receptor (Homo sapiens) (UniProt P37231+Q07869+Q03181). In words: Agonist activity at PPAR in human THP1 cells assessed as induction of ABCG1 expression at 20 uM after 24 hrs by Western blot analysis relative to control. Format: cell-based. As to conditions: THP-1. On the technique in general: In western blotting, separated proteins are transferred to a membrane and probed.

Data set [2] in a line: in vitro. The conditions noted are these: human, HEK293 cells.
For data set [3], the target named is T1, Peroxisome proliferator-activated receptor alpha (Homo sapiens) (UniProt Q07869).
T1 sequence (whole entry): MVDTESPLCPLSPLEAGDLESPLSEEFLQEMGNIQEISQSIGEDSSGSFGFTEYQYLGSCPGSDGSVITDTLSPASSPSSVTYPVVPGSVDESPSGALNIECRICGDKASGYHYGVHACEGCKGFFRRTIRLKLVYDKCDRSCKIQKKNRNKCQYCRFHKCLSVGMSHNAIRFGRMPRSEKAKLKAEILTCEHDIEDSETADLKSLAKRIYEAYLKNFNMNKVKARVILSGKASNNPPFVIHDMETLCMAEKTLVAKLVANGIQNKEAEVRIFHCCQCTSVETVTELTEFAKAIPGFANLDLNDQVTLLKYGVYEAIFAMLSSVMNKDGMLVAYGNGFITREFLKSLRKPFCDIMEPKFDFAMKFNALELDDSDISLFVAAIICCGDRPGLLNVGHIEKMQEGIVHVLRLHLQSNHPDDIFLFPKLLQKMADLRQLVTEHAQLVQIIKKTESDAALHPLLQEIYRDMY
Kind of data set: Agonist activity at PPARalpha in human HuH7 cells assessed as increase of fatty acid oxidation by measuring CO2 production using […] at 20 uM after 18 hrs by scintillation counting. The conditions noted are these: Huh-7. Format: cell-based.

Data set [4] concerns the target T1, Peroxisome proliferator-activated receptor alpha (Homo sapiens). In words: Agonist activity at PPARalpha in human HuH7 cells assessed as increase of CPT1alpha expression at 20 uM by Western blotting relative to control. The data set is classed as cell-based. As to conditions: Huh-7. Summed up: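 HuH7 hepatoma cells (DMEM/F-12, 10% FCS) incubated overnight ± 20 μM. Whole-cell lysates run on 12% SDS-PAGE and immunoblotted for CPT1α with HRP secondary and ECL. Band intensity normalised to actin; mean ± SEM, n = 3.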

Data set [5] deals with T2, Peroxisome proliferator-activated receptor gamma (Mus musculus) (UniProt P37238).
T2 sequence (whole entry): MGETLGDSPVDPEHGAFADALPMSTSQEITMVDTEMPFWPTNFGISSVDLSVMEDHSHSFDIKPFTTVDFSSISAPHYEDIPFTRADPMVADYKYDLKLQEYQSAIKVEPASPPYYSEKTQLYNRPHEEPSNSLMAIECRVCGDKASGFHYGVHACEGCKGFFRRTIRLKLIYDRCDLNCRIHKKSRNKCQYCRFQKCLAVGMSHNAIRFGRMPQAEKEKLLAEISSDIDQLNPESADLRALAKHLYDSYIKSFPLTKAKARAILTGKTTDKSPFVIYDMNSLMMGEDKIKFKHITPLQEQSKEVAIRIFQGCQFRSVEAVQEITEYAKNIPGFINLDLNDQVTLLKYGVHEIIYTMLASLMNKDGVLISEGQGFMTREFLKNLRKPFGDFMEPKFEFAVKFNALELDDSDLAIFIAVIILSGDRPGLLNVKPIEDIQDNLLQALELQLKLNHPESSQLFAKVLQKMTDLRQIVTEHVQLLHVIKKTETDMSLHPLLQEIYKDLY
In words: Agonist activity at PPARgamma in mouse 3T3-L1 cells assessed as increase of triacylglycerol accumulation at 20 uM after 18 hrs by ORO staining. Format: cell-based. Summed up:
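Differentiated 3T3-L1 adipocytes on coverslips, treated for 18 h (overnight) with 20 μM or 25 μM. Cells fixed in 4% PFA, rinsed in 60% isopropanol, stained 10 min with Oil Red O (0.5% stock diluted 6/4 in water), then imaged by microscopy for neutral lipid.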

Sequence of Peroxisome proliferator-activated receptor (Homo sapiens) (P37231 whole entry, looked up, one chain of several): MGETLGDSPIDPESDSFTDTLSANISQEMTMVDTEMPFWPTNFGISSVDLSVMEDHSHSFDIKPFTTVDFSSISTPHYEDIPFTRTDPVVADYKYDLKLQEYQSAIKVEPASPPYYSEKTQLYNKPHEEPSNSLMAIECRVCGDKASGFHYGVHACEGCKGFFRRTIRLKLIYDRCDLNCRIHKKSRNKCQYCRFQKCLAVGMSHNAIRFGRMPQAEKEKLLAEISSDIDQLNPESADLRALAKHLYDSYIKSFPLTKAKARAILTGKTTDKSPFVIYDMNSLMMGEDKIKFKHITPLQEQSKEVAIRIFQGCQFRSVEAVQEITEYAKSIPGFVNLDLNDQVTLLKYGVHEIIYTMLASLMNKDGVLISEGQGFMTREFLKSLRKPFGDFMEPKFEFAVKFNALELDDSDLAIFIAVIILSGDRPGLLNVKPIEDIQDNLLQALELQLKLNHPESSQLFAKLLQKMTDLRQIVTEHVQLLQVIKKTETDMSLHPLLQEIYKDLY
Sequence of Peroxisome proliferator-activated receptor (Homo sapiens) (Q03181 whole entry, looked up, one chain of several): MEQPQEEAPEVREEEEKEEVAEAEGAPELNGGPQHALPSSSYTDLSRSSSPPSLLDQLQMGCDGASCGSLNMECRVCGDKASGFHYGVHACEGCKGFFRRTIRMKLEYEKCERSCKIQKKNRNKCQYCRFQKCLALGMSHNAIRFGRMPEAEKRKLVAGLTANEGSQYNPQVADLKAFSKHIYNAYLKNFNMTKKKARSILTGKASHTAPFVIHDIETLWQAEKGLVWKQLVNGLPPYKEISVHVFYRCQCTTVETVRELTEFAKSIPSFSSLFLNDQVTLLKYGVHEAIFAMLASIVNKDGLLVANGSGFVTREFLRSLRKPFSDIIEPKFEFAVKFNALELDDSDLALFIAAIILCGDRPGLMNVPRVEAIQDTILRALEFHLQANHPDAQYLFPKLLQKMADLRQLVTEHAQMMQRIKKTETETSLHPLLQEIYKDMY

For the molecule `Cn1c(Cc2ccccc2)nn(CN2CCC(c3ccccc3)CC2)c1=S`, the fold change (FC) in data set [1] came out at 3.
`COc1ccc2c(=O)c(-c3ccccc3)coc2c1C`: the outcome in data set [1] was inactive.
Consider `CCOc1ccc2c(=O)c(-c3ccccc3)coc2c1C`, for which the result in data set [1] was inactive.
The term inhibition denotes the drop in the measured response relative to a control, in per cent. Read a low inhibition as little suppression. In data set [2], `CN(CCOc1ccc(CC2SC(=O)NC2=O)cc1)c1ccccn1` (stereo not given) [ROSIGLITAZONE] had an inhibition at 100 µM of less than 5%.
In the case of `Cc1cccc(Nc2cc(Cl)nc(SCC(=O)O)n2)c1C` [PIRINIXIC ACID], the result in data set [3] was Active. This molecule also returned an inhibition at 100 µM in data set [2] of less than 5%.
In the case of `CCN(CC)c1ccc(NC(=O)c2ccccc2OCC(=O)N2CCc3ccccc32)cc1`, in data set [3], the result was Active. For the same molecule, the fold change (FC) in data set [4] was more than 2; in data set [1], 3. The Activity in data set [5] is 20%.

The values above are taken from ChEMBL document CHEMBL3739336, “Identification of dual PPARα/γ agonists and their effects on lipid metabolism” (Bioorg Med Chem, 2015).
